NR2E3 ag-1 = activates human photoreceptor nuclear receptor NR2E3 | inhibition of corepressor binding, % at 4.78 µM | Q9Y5X4 | GST-NR2E3/biotin-RetCOR TR-FRET, 1536-well | hit rate 0.12% among 320,000 | AID 2300;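 active means percent inhibition above the cutoff of mean plus 3 SD of all tested compounds, set per screening campaign, cut at about 20% in these data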
Target sequence (Q9Y5X4 whole entry, looked up): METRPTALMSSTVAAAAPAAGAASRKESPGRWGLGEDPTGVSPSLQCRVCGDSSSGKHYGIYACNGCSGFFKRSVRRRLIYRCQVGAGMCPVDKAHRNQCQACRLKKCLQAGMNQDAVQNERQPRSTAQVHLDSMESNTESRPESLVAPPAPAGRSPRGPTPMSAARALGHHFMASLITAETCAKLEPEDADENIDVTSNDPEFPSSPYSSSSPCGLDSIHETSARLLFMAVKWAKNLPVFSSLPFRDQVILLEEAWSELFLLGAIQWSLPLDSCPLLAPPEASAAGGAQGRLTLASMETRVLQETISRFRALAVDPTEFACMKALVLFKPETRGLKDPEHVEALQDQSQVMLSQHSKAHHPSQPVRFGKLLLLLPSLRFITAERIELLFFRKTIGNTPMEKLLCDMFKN
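Test system: GST-NR2E3 and biotin-RetCOR proteins | Quantity: 1.35 nM GST-tagged NR2E3 final | Medium: Tris pH 7.5 | Also added: 7 nM biotin-RetCOR | Dosing: Compound at 4.8 µM, single dose | Timing: 5 h at 4 °C | Detection: Time-resolved FRET | Read-out basis: Percent inhibition | Benchmarks: Biotin wells as high control, 0.6% DMSO wells as low control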
GalR3 antag = blocks the human galanin receptor 3 | hit rate 0.44% among 360,000 | O60755 | HEK293 GalR3-CNG cAMP membrane potential fluorescence; galR3 body fused to GalR1 C-terminus | inhibition, % at 3 µM;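 active means inhibition above the screen-wide average plus 3 SD, cut at about 13% in these data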;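 further: forskolin and galanin both at EC90 stimulate the cells; cAMP rise reported by CNG channel membrane potential dye signal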
Target sequence (O60755 1-299 limits assumed): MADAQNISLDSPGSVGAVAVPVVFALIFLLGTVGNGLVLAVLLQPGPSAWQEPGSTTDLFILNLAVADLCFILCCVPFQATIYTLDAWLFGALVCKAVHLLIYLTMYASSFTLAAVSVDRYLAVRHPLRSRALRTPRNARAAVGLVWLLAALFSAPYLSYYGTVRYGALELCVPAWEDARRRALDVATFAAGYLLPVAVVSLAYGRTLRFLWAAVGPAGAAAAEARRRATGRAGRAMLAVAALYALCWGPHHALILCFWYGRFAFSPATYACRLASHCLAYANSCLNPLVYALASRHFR
bovine MsrA act = bovine methionine sulfoxide reductase A activation; hit rate 0.3% among 360,000; activation, % at 10.6 µM; purified bovine MsrA, absorbance read-out; in the data active means activation above about 7.5%
MsrA inh = inhibits bovine methionine sulfoxide reductase A; purified bovine MsrA, absorbance read-out; inhibition, % at 15.5 µM; hit rate 0.75% among 360,000
NadD inh = NadD (S. aureus) enzyme inhibition | hit rate 0.78% among 360,000 | purified NadD enzyme, colorimetric absorbance read-out | inhibition, % at 20 µM; in the data active means inhibition above about 26%
NR2E3 ag-2 = human photoreceptor-specific nuclear receptor agonism; Q9Y5X4; CHO-S Gal4-NCOR/VP16-NR2E3 two-hybrid, luciferase; inhibition of corepressor binding, % at 3.98 µM; hit rate 0.35% among 360,000; AID 602229;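 active means inhibition above the mean of all tested compounds plus 3 SD, cut at about 70% in these data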;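 further: higher means lower luciferase signal from less NR2E3 corepressor binding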
NR2E3 agonist cf = NR2E3 (human) agonism, confirmation | shares compounds with NR2E3 ag-1 | activation (reported as inhibition), % at 3.98 µM | hit rate 39% among 360 | cell-free NR2E3 corepressor release, TR-FRET, 5 h; in the data active means activation above about 20%
PPARg-NCOR2 ctr = releases PPARgamma from NCOR2 in NR2E3 counter-screen; shares compounds with NR2E3 ag-1; TR-FRET PPARg-NCOR2 coregulator interaction, biochemical; inhibition, % at 3.98 µM; hit rate 45% among 360; AID 504787; in the data active means inhibition above about 20%
MsrA activ conf = confirmation of bovine methionine sulfoxide reductase A activators. activation, % at 10.6 µM. purified bovine MsrA, absorbance read-out. hit rate 12% among 1,000. AID 602270. shares compounds with bovine MsrA act; in the data active means activation above about 4%;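 further: enzyme coupled to thioredoxin and thioredoxin reductase with NADPH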
MsrA conf = bovine MsrA inhibition, confirmed; hit rate 41% among 2,300; inhibition, % at 15.5 µM; shares compounds with MsrA inh; purified bovine MsrA, absorbance read-out;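 further: coupled to thioredoxin reductase with NADPH and selenocystamine and DMSO as substrate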
Large screens that a line does not name were inactive (follow-up assays come after a bar, where shown). A selection: hits, their analogues and other compounds. The true share with any hit is near 2.5%. Unless noted, no stated cut-off is given here; in the data, active means inhibition above about 4.5%; inactive means the rest.

CCCc1cc(=O)n2[nH]c(C)c(-c3ccccc3)c2n1	none
Cc1ccccc1C(=O)NCCCCc1ccccc1	bovine MsrA act 8.7 | MsrA activ conf inactive
Cc1ccccc1-n1sc2cc(F)ccc2c1=O	bovine MsrA act 15 | MsrA activ conf 9.7
CC(=O)c1ccc(Nc2nc3ccc(C)cc3n3cnnc23)cc1	bovine MsrA act 8.2 | MsrA activ conf inactive
CCN(CC)S(=O)(=O)c1cccc(NC(=O)c2cc3ccccc3o2)c1	none
CCN(CC)S(=O)(=O)c1cccc(NC(=O)COC(=O)c2cc(C)oc2C)c1	none
Cc1cc(N)n(Cc2ccc(Cl)cc2)n1	none
O=C(O)CC1S/C(=N\N=C2CCCCCCC2)N(c2ccccc2)C1=O (stereo unspecified)	none
S=c1nc(-c2ccco2)[nH][nH]1	bovine MsrA act 8.2 | MsrA activ conf inactive
O=C(NCCN1CCNCC1)c1ccccn1	none
C1CCC(NC2=NCCO2)CC1	none (no result: NR2E3 ag-1)
C1CCCC(NC2=NCCO2)CCC1	bovine MsrA act 9.5 (no result: GalR3 antag, MsrA inh) | MsrA activ conf inactive
O=C(CCN1C(=O)S/C(=C\C=C\c2ccccc2)C1=O)Nc1ccc(O)cc1	none
CCn1c(SCC(=O)NC2CC2)nnc1-c1ccc(OC)cc1	none
O=c1sc(N2CCN(c3ccc(F)cc3)CC2)nc2ccsc12	bovine MsrA act 7.8 (no result: GalR3 antag) | MsrA activ conf inactive
Cc1cc(NC(=O)CCCC(=O)NCc2cccs2)no1	bovine MsrA act 7.9 | MsrA activ conf inactive
COc1ccc(CCN2C(=O)C(O)=C(C(=O)c3ccco3)C2c2cccs2)cc1OC (stereo unspecified)	NR2E3 ag-1 24, MsrA inh 4.7 | NR2E3 agonist cf inactive | PPARg-NCOR2 ctr inactive | MsrA conf inactive
O=c1ccc(C(F)(F)F)cn1Cc1cc(=O)n2cc(Br)ccc2n1	none
COc1ccc(-c2c(C)nn3c(N4CCN(Cc5ccccc5)CC4)cc(C)nc23)cc1OC	bovine MsrA act 8.3 | MsrA activ conf inactive
N#Cc1ccc2c(=O)n(-c3ccccc3)sc2c1	none (no result: NR2E3 ag-1)
CCN1CCN(C2=C(NS(=O)(=O)c3ccc(Br)cc3)C(=O)c3ccccc3C2=O)CC1	bovine MsrA act 8.2 | MsrA activ conf inactive
CCc1nnc(NC(=O)c2n[nH]c(=O)c3ccccc23)s1	none
CS(=O)(=O)c1ccc2nc(NC(=O)c3cc([N+](=O)[O-])cc([N+](=O)[O-])c3)sc2c1	bovine MsrA act 11 | MsrA activ conf inactive
O=C(CSc1ccc(Cl)cc1)NN=C1CCCCCC1	bovine MsrA act 9.0 | MsrA activ conf inactive
COc1ccccc1-c1nnc(NC(=O)c2ccc(S(=O)(=O)N(C)C)cc2)o1	none
FC(F)(F)c1cc(C(F)(F)F)c2ccc(N3CCN(c4ccc(Cl)cc4)CC3)nc2n1	none
CN(C(=O)CN1C(=O)c2cc(Cl)c(Cl)cc2C1=O)C1CCS(=O)(=O)C1 (stereo unspecified)	none
CC1=C(C#N)C(Nc2ccc(Cl)cn2)(C(F)(F)F)C(=O)N1 (stereo unspecified)	bovine MsrA act 10 | MsrA activ conf inactive
CCOC(=O)C1C(=O)CC(C)(O)C(C(=O)OCC)C1c1cccs1 (stereo unspecified)	none
CCNC(=S)NNC(=O)c1cc(-c2ccc(OC)cc2)nc2ccccc12	none
COc1ccc(/C(C)=N\NS(=O)(=O)c2ccccc2)cc1OC	none
Oc1ccc2n[nH]nc2c1	none
CCSc1cnn(-c2ccccc2)c(=O)c1Cl	none
COC(=O)c1ccc(Nc2nc3ccc(C)cc3n3cnnc23)cc1	none
C[C@H]1CN([C@@H](C)CO)C(=O)CCCn2cc(nn2)CO[C@@H]1CN(C)C(=O)Nc1ccccc1F	none (no result: NR2E3 ag-1)
CCOc1ccc(-c2nc(-c3ccc(OC)cc3)no2)cc1OCC	bovine MsrA act 7.9 | MsrA activ conf inactive
CCOC(=O)C1=CC[C@@H](c2cccc(C)c2)N(S(=O)(=O)c2ccc(C)cc2)[C@H]1C(=O)OCC	bovine MsrA act 9.9 | MsrA activ conf inactive
O=c1c2ccccc2sn1-c1cccc(Cl)c1	bovine MsrA act 12 (no result: NR2E3 ag-1) | MsrA activ conf 5.8
C=CCc1ccccc1OCC(O)CN1CCN(c2ccc(C)cc2)CC1 (stereo unspecified)	bovine MsrA act 9.3 | MsrA activ conf inactive
CC1CCCC(NC(=O)COC(=O)c2ccc([N+](=O)[O-])s2)C1C (stereo unspecified)	bovine MsrA act 21 (no result: NR2E3 ag-1) | MsrA activ conf 5.4
COc1ccc(-c2cc(C#N)nc(N3CCN(C)CC3)n2)cc1	none
O=C(O)CN1C(=O)/C(=C/C=C/c2ccccc2)SC1=S	none
NC(=O)c1cnn2c1NC(c1ccc(F)cc1)CC2C(F)(F)F (stereo unspecified)	none
O=c1c2cc(F)ccc2sn1-c1ccccc1	bovine MsrA act 15 | MsrA activ conf 9.8
CC1COc2ccccc2N1C(=O)c1ccc(Cl)cc1 (stereo unspecified)	bovine MsrA act 9.0 | MsrA activ conf inactive
Cc1ccc(-c2c(C#N)c(N)nc3c2CCCCC3)o1	none
C/C(CC(=O)Nc1ccc(Cl)cc1Cl)=N\NC(=O)c1ccco1	bovine MsrA act 8.4 | MsrA activ conf inactive
Cn1c(=O)n(C)c2cc([N+](=O)[O-])c(N3CCN(C(=O)c4cccc(Cl)c4)CC3)cc21	none
